Assay results published in ChEMBL document CHEMBL1141578, “Structure-based optimization of cephalothin-analogue boronic acids as beta-lactamase inhibitors” (Bioorg Med Chem, 2008).
pKi: −log10 of the molar value.

Tests used:
[1] = Inhibition of AmpC beta lactamase N289A mutant
How it was run: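 Rates were taken at steady state after the lag phase. Ki came from progress curves with and without inhibitor (Waley method), averaged over five inhibitor concentrations giving ≥50% inhibition, each in triplicate.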

[2] = Inhibition of beta lactamase TEM1
[3] = Inhibition of beta lactamase TEM30
[4] = Inhibition of AmpC beta lactamase

Structure (SMILES) | pKi [1] | pKi [2] | pKi [3] | pKi [4]
O=C(O)/C=C/c1cccc([C@H](NC(=O)Cc2cccs2)B(O)O)c1 | 8.55 | 6.97 | 5.42 | –
O=C(Cc1cccs1)N[C@H](B(O)O)c1cccc(C(=O)O)c1 | 7.77 | 7.19 | 5.11 | 9.00
CC(=O)OCC1=C(C(=O)O)N2C(=O)[C@@H](NC(=O)Cc3cccs3)[C@H]2SC1 [CEPHALOTHIN] | – | – | – | 6.49
CB(O)O [METHANE BORONIC ACID] | – | – | – | 3.00
O=C(Cc1cccs1)N[C@H](B(O)O)c1ccccc1 | – | – | – | 7.46
O=C(Cc1cccs1)NCB(O)O | – | – | – | 6.49
CC(=O)NCB(O)O [ACETAMIDOMETHYLBORONIC ACID] | – | – | – | 4.73
